BindingDB's records for doi:10.1016/j.bmcl.2019.05.046 (Peking University, 2019)

Molecular target: Neuronal acetylcholine receptor subunit alpha-7 (Homo sapiens, UniProt P36544)
Assay: Positive allosteric modulation activity at human alpha7 nAChR expressed in Xenopus laevis oocytes assessed as increase in acetylcholine-induced channel current by measuring acetylcholine EC50 at 10 uM at -90 mV holding potential preincubated for 2 mins followed by co-application with acetylcholine for 10 secs by two-electrode voltage clamp method (Rvb = 231.8 +/- 2 uM)
Outline: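 ACh concentration-response on α7-expressing Xenopus oocytes, run without compound or after 2 min preincubation with 10 μM compound. Peak currents were normalised to the current evoked by 100 μM ACh alone. Curves were fitted for Emax, ACh EC50 and Hill coefficient, n = 4 per point.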

Sequence of Neuronal acetylcholine receptor subunit alpha-7 (P36544 whole entry): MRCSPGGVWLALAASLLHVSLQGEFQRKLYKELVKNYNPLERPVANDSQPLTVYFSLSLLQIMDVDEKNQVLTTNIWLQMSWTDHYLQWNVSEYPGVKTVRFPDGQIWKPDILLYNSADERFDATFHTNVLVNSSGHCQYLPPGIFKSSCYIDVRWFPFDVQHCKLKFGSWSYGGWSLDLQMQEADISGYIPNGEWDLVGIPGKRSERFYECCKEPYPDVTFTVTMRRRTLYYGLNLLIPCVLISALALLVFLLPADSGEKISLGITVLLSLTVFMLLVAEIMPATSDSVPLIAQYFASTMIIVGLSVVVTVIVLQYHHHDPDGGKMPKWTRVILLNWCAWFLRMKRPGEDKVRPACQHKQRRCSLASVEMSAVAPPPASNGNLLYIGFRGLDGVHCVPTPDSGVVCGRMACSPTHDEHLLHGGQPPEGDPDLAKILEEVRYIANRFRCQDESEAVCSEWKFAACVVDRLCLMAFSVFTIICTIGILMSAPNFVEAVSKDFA

Cc1cc(-c2cnc(N)c(C(=O)Nc3c(C)cccc3Cl)c2)ccc1F
EC50: 258 µM
